# Test results: ChEMBL document CHEMBL3588757, “Structure-based design, synthesis and biological testing of piperazine-linked bis-epipodophyllotoxin etoposide analogs” (Bioorg Med Chem, 2015)
# Legend:
# Type in all cases: functional
# SK-MEL-5 [1] = experiment: Cytotoxicity against human SK-MEL-5 cells assessed as cell growth at 50 uM by SRB assay; settings: read-out: Activity
# DU-145 = experiment: Cytotoxicity against human DU145 cells assessed as cell growth at 50 uM by SRB assay; settings: read-out: Activity
# In short: (§1)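 Measured in the NCI-60 human tumour cell line panel using five-dose testing. Growth was recorded at each dose for each cell line, and a GI50 was derived for each line.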
# MCF7 = experiment: Cytotoxicity against human MCF7 cells assessed as cell growth at 50 uM by SRB assay; settings: read-out: Activity
# [2] = Cytotoxicity against human Hs578T cells assessed as cell growth at 50 uM by SRB assay; settings: Hs-578T, read-out: Activity; in short: as §1
# HL-60(TB) = experiment: Cytotoxicity against human HL-60(TB) cells by SRB assay; in short: as §1
# RPMI-8226 = experiment: Cytotoxicity against human RPMI8226 cells by SRB assay
# In short: (§2)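 NCI-60 panel screen; 5-dose testing giving GI50 per cell line, plus a single 10 µM one-dose test. Method details not given beyond the NCI screen.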
# A549 [3] = experiment: Cytotoxicity against human A549/ATCC cells by SRB assay
# SK-MEL-5 [4] = experiment: Cytotoxicity against human SK-MEL-5 cells by SRB assay; in short: as §2
# OVCAR-3 [5] = experiment: Cytotoxicity against human OVCAR3 cells by SRB assay; in short: as §2
# [6] = Cytotoxicity against human NCI-ADR-RES cells by SRB assay; in short: as §2
# ACHN = experiment: Cytotoxicity against human ACHN cells by SRB assay
# CCRF-CEM = experiment: Cytotoxicity against human CCRF-CEM cells assessed as cell growth at 0.005 uM by SRB assay; settings: read-out: Activity
# NCI-H322M [7] = experiment: Cytotoxicity against human NCI-H322M cells assessed as cell growth at 0.005 uM by SRB assay; settings: read-out: Activity
# HCT-116 [8] = experiment: Cytotoxicity against human HCT116 cells assessed as cell growth at 0.005 uM by SRB assay; settings: read-out: Activity; in short: as §1
# SF-539 [9] = experiment: Cytotoxicity against human SF539 cells assessed as cell growth at 0.005 uM by SRB assay; settings: read-out: Activity
# U-251 = experiment: Cytotoxicity against human U251 cells assessed as cell growth at 0.005 uM by SRB assay; settings: read-out: Activity
# 786-0 = experiment: Cytotoxicity against human 786-0 cells assessed as cell growth at 0.005 uM by SRB assay; settings: read-out: Activity
# UO-31 [10] = experiment: Cytotoxicity against human UO31 cells assessed as cell growth at 0.005 uM by SRB assay; settings: read-out: Activity
# PC-3 = experiment: Cytotoxicity against human PC3 cells assessed as cell growth at 0.005 uM by SRB assay; settings: read-out: Activity
# HOP-92 = experiment: Cytotoxicity against human HOP92 cells assessed as cell growth at 0.05 uM by SRB assay; settings: read-out: Activity; in short: as §1
# NCI-H226 = experiment: Cytotoxicity against human NCI-H226 cells assessed as cell growth at 0.05 uM by SRB assay; settings: read-out: Activity
# NCI-H522 = experiment: Cytotoxicity against human NCI-H522 cells assessed as cell growth at 0.05 uM by SRB assay; settings: read-out: Activity
# SF-539 [11] = experiment: Cytotoxicity against human SF539 cells assessed as cell growth at 0.05 uM by SRB assay; settings: read-out: Activity
# OVCAR-5 = experiment: Cytotoxicity against human OVCAR5 cells assessed as cell growth at 0.05 uM by SRB assay; settings: read-out: Activity
# OVCAR-8 [12] = experiment: Cytotoxicity against human OVCAR8 cells assessed as cell growth at 0.05 uM by SRB assay; settings: read-out: Activity
# UO-31 [13] = experiment: Cytotoxicity against human UO31 cells assessed as cell growth at 0.05 uM by SRB assay; settings: read-out: Activity
# BT-549 = experiment: Cytotoxicity against human BT549 cells assessed as cell growth at 0.05 uM by SRB assay; settings: read-out: Activity
# HCC 2998 = experiment: Cytotoxicity against human HCC2998 cells assessed as cell growth at 0.5 uM by SRB assay; settings: read-out: Activity; in short: as §1
# SW-620 [14] = experiment: Cytotoxicity against human SW620 cells assessed as cell growth at 0.5 uM by SRB assay; settings: read-out: Activity
# SF-268 = experiment: Cytotoxicity against human SF268 cells assessed as cell growth at 0.5 uM by SRB assay; settings: read-out: Activity
# MDA-MB-435 = experiment: Cytotoxicity against human MDA-MB-435 cells assessed as cell growth at 0.5 uM by SRB assay; settings: read-out: Activity
# UACC-62 = experiment: Cytotoxicity against human UACC62 cells assessed as cell growth at 0.5 uM by SRB assay; settings: read-out: Activity
# OVCAR-8 [15] = experiment: Cytotoxicity against human OVCAR8 cells assessed as cell growth at 0.5 uM by SRB assay; settings: read-out: Activity
# SK-OV-3 = experiment: Cytotoxicity against human SKOV3 cells assessed as cell growth at 0.5 uM by SRB assay; settings: read-out: Activity
# UO-31 [16] = experiment: Cytotoxicity against human UO31 cells assessed as cell growth at 0.5 uM by SRB assay; settings: read-out: Activity
# NCI-H322M [17] = experiment: Cytotoxicity against human NCI-H322M cells assessed as cell growth at 5 uM by SRB assay; settings: read-out: Activity
# COLO 205 = experiment: Cytotoxicity against human COLO205 cells assessed as cell growth at 5 uM by SRB assay; settings: read-out: Activity
# HCT-116 [18] = experiment: Cytotoxicity against human HCT116 cells assessed as cell growth at 5 uM by SRB assay; settings: read-out: Activity; in short: as §1
# SW-620 [19] = experiment: Cytotoxicity against human SW620 cells assessed as cell growth at 5 uM by SRB assay; settings: read-out: Activity
# OVCAR-3 [20] = experiment: Cytotoxicity against human OVCAR3 cells assessed as cell growth at 5 uM by SRB assay; settings: read-out: Activity
# A549 [21] = experiment: Cytotoxicity against human A549/ATCC cells assessed as cell growth at 50 uM by SRB assay; settings: read-out: Activity
# NCI-H322M [22] = experiment: Cytotoxicity against human NCI-H322M cells assessed as cell growth at 50 uM by SRB assay; settings: read-out: Activity
# [23] = read-out: LC50 (the source's name)
# [24] = read-out: pLC50 (the source's name) (converted)
smiles,measurement,setting,value
COc1cc([C@@H]2c3cc4c(cc3[C@@H](NC(=O)CN3CCN(CCCCCCCCCCN5CCN(CC(=O)N[C@@H]6c7cc8c(cc7[C@@H](c7cc(OC)c(O)c(OC)c7)[C@H]7C(=O)OC[C@@H]76)OCO8)CC5)CC3)[C@H]3COC(=O)[C@H]23)OCO4)cc(OC)c1O,growth at 50 µM,SK-MEL-5 [1],-68%
same,growth at 50 µM,DU-145,-100%
same,growth at 50 µM,MCF7,-60%
same,growth at 50 µM,[2],-22%
same,GI50,HL-60(TB); read-out: GI50,0.113 µM
same,CC50,HL-60(TB); [23],> 50 µM
same,TGI,HL-60(TB); read-out: TGI,0.901 µM
same,GI50,HL-60(TB); read-out: pGI50 (converted),0.112 µM
same,CC50,HL-60(TB); [24],> 50.1 µM
same,TGI,HL-60(TB); read-out: pTGI (converted),0.891 µM
same,GI50,RPMI-8226; read-out: GI50,0.0163 µM
same,CC50,RPMI-8226; [23],> 50 µM
same,TGI,RPMI-8226; read-out: TGI,0.369 µM
same,GI50,RPMI-8226; read-out: pGI50 (converted),0.0162 µM
same,CC50,RPMI-8226; [24],> 50.1 µM
same,TGI,RPMI-8226; read-out: pTGI (converted),0.372 µM
same,GI50,A549 [3]; read-out: GI50,0.0172 µM
same,CC50,A549 [3]; [23],> 50 µM
same,TGI,A549 [3]; read-out: TGI,0.883 µM
same,GI50,A549 [3]; read-out: pGI50 (converted),0.0174 µM
same,CC50,A549 [3]; [24],> 50.1 µM
same,TGI,A549 [3]; read-out: pTGI (converted),0.891 µM
same,GI50,SK-MEL-5 [4]; read-out: GI50,5.24 µM
same,CC50,SK-MEL-5 [4]; [23],35.4 µM
same,TGI,SK-MEL-5 [4]; read-out: TGI,13.6 µM
same,GI50,SK-MEL-5 [4]; read-out: pGI50 (converted),5.25 µM
same,CC50,SK-MEL-5 [4]; [24],35.5 µM
same,TGI,SK-MEL-5 [4]; read-out: pTGI (converted),13.5 µM
same,GI50,OVCAR-3 [5]; read-out: GI50,1.81 µM
same,CC50,OVCAR-3 [5]; [23],49.9 µM
same,TGI,OVCAR-3 [5]; read-out: TGI,13.8 µM
same,GI50,OVCAR-3 [5]; read-out: pGI50 (converted),1.82 µM
same,CC50,OVCAR-3 [5]; [24],50.1 µM
same,TGI,OVCAR-3 [5]; read-out: pTGI (converted),13.8 µM
same,GI50,[6]; read-out: GI50,6.48 µM
same,CC50,[6]; [23],> 50 µM
same,TGI,[6]; read-out: TGI,> 50 µM
same,GI50,[6]; read-out: pGI50 (converted),6.46 µM
same,CC50,[6]; [24],> 50.1 µM
same,TGI,[6]; read-out: pTGI,> 50.1 µM
same,GI50,ACHN; read-out: GI50,0.32 µM
same,CC50,ACHN; [23],2.95 µM
same,TGI,ACHN; read-out: TGI,1.11 µM
same,GI50,ACHN; read-out: pGI50 (converted),0.324 µM
same,CC50,ACHN; [24],2.95 µM
same,TGI,ACHN; read-out: pTGI (converted),1.12 µM
same,growth at 0.005 µM,CCRF-CEM,97%
same,growth at 0.005 µM,NCI-H322M [7],96%
same,growth at 0.005 µM,HCT-116 [8],99%
same,growth at 0.005 µM,SF-539 [9],98%
same,growth at 0.005 µM,U-251,85%
same,growth at 0.005 µM,786-0,97%
same,growth at 0.005 µM,UO-31 [10],86%
same,growth at 0.005 µM,PC-3,99%
same,growth at 0.05 µM,HOP-92,73%
same,growth at 0.05 µM,NCI-H226,83%
same,growth at 0.05 µM,NCI-H522,39%
same,growth at 0.05 µM,SF-539 [11],74%
same,growth at 0.05 µM,OVCAR-5,83%
same,growth at 0.05 µM,OVCAR-8 [12],92%
same,growth at 0.05 µM,UO-31 [13],85%
same,growth at 0.05 µM,BT-549,87%
same,growth at 0.5 µM,HCC 2998,61%
same,growth at 0.5 µM,SW-620 [14],46%
same,growth at 0.5 µM,SF-268,49%
same,growth at 0.5 µM,MDA-MB-435,39%
same,growth at 0.5 µM,UACC-62,81%
same,growth at 0.5 µM,OVCAR-8 [15],51%
same,growth at 0.5 µM,SK-OV-3,52%
same,growth at 0.5 µM,UO-31 [16],76%
same,growth at 5 µM,NCI-H322M [17],-42%
same,growth at 5 µM,COLO 205,-13%
same,growth at 5 µM,HCT-116 [18],-15%
same,growth at 5 µM,SW-620 [19],-63%
same,growth at 5 µM,OVCAR-3 [20],40%
same,growth at 50 µM,A549 [21],-41%
same,growth at 50 µM,NCI-H322M [22],-23%
